According to ChEMBL document CHEMBL3797022, “New applications for known drugs: Human glycogen synthase kinase 3 inhibitors as modulators of Aspergillus fumigatus growth” (Eur J Med Chem, 2016):
Calls of active or inactive are those of the source. The calls are words filed in the database; no cut-off is given here.

How the values were obtained:
[1] = system: Aspergillus nidulans; assay: Anifungal activity against Aspergillus nidulans MAD4100 deficient in crzA assessed as growth inhibition after 72 hrs by Neubauer chamber analysis; assay type: functional, organism-based
Outline: (§1)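 A. nidulans prototroph strains (wild type MAD4096; crzAΔ MAD4100) were point-inoculated with 10^3 conidia, counted by Neubauer chamber, onto 1 ml AMM. The medium contained inhibitor from a 50 mM DMSO stock added to the melted agar, with a matching DMSO control. Colonial growth was evaluated photographically after 72 h at 37°C.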

[2] = system: Aspergillus nidulans; assay: Anifungal activity against Aspergillus nidulans MAD4096 assessed as growth inhibition at 50 uM after 72 hrs by Neubauer chamber analysis; assay type: functional, organism-based; outline: as §1
[3] = system: Aspergillus nidulans; assay: Anifungal activity against Aspergillus nidulans MAD4097 deficient in sltA assessed as reduction in colonial diameter at 10 uM after 72 hrs by Neubauer chamber analysis; assay type: functional; conditions: MAD4097, 72 h
Outline: (§2)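 A. nidulans sltA-deleted prototroph MAD4097, alongside wild-type MAD4096 and crzA-null MAD4100, tested on solid minimal medium (AMM) containing increasing inhibitor concentrations, added from DMSO stock (stock 50 mM); equal DMSO in control medium. 10^3 spores (Neubauer chamber count) centrally inoculated per well; 37°C for 72 h, colonies then photographed and colonial growth evaluated.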

[4] = system: Aspergillus fumigatus; assay: Anifungal activity against Aspergillus fumigatus CM237 assessed as growth inhibition at 50 uM after 48 to 72 hrs by Neubauer chamber analysis; assay type: functional, organism-based
Outline: (§3)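 A. fumigatus wild-type prototroph conidia were used, 10^3 spores counted by Neubauer chamber and inoculated centrally onto 1 ml AMM. Inhibitors were dissolved in DMSO from 50 mM stocks and added to melted medium, with a DMSO-only control. Colonial growth was scored at 37°C after 48 and 72 h.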

[5] = system: Aspergillus fumigatus; assay: Anifungal activity against Aspergillus fumigatus AF293 assessed as growth inhibition at 50 uM after 48 to 72 hrs by Neubauer chamber analysis; assay type: functional; outline: as §3
[6] = system: Aspergillus fumigatus; assay: Anifungal activity against Aspergillus fumigatus CBS144 assessed as growth inhibition at 50 uM after 48 to 72 hrs by Neubauer chamber analysis; assay type: functional, organism-based; outline: as §3
[7] = system: Aspergillus nidulans; assay: Anifungal activity against Aspergillus nidulans MAD4096 assessed as growth inhibition after 72 hrs by Neubauer chamber analysis; assay type: functional, organism-based; outline: as §1
[8] = target: Glycogen synthase kinase-3 beta (Homo sapiens, UniProt P49841); assay: Inhibition of human recombinant GSK3beta expressed in Escherichia coli using GS-1 as substrate incubated for 20 mins by gamma[32P]ATP-based scintillation counting analysis
Sequence of Glycogen synthase kinase-3 beta (P49841 whole entry): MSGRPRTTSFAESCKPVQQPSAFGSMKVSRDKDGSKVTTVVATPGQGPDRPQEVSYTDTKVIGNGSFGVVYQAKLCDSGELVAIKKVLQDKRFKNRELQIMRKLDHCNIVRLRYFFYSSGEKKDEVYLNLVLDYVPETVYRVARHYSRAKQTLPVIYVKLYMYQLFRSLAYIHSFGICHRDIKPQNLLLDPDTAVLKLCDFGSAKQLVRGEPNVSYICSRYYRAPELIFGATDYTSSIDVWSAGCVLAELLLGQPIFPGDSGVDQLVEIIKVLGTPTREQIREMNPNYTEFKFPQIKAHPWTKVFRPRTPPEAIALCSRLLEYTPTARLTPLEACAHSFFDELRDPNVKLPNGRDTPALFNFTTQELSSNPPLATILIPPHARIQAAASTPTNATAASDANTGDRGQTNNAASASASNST

[9] = system: Aspergillus nidulans; assay: Anifungal activity against Aspergillus nidulans MAD4097 deficient in sltA assessed as reduction in colonial diameter at 50 uM after 72 hrs by Neubauer chamber analysis; assay type: functional, organism-based; outline: as §2
[10] = system: Aspergillus fumigatus; assay: Anifungal activity against Aspergillus fumigatus CM237 assessed as growth inhibition at 100 uM after 48 to 72 hrs by Neubauer chamber analysis; assay type: functional, organism-based; outline: as §3
[11] = system: Aspergillus fumigatus; assay: Anifungal activity against Aspergillus fumigatus AF293 assessed as growth inhibition at 100 uM after 48 to 72 hrs by Neubauer chamber analysis; assay type: functional; outline: as §3
[12] = system: Aspergillus fumigatus; assay: Anifungal activity against Aspergillus fumigatus CBS144 assessed as growth inhibition at 100 uM after 48 to 72 hrs by Neubauer chamber analysis; assay type: functional, organism-based; outline: as §3
[13] = system: Aspergillus nidulans; assay: Anifungal activity against Aspergillus nidulans MAD4097 deficient in sltA assessed as growth inhibition after 72 hrs by Neubauer chamber analysis; assay type: functional, organism-based; outline: as §2
[14] = system: Aspergillus fumigatus; assay: Anifungal activity against Aspergillus fumigatus CBS144 assessed as growth inhibition at 5 uM after 48 to 72 hrs by Neubauer chamber analysis; assay type: functional, organism-based
Outline: (§4)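 Wild-type prototroph A. fumigatus strains (CM237, AF293, CBS144) grown on solid minimal medium (AMM) with inhibitor added from DMSO stock (stock 50 mM); DMSO-only medium as control. 10^3 spores (counted by Neubauer chamber) centrally point-inoculated per well; incubated at 37°C, colonial growth scored after 48 and 72 h.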

[15] = system: Aspergillus fumigatus; assay: Anifungal activity against Aspergillus fumigatus CM237 assessed as growth inhibition at 5 uM after 72 hrs by Neubauer chamber analysis; assay type: functional, organism-based; outline: as §4
[16] = system: Aspergillus fumigatus; assay: Anifungal activity against Aspergillus fumigatus AF293 assessed as growth inhibition at 5 uM after 72 hrs by Neubauer chamber analysis; assay type: functional; outline: as §4
[17] = system: Aspergillus fumigatus; assay: Anifungal activity against Aspergillus fumigatus CM237 assessed as growth inhibition at 5 uM after 48 hrs by Neubauer chamber analysis; assay type: functional, organism-based; outline: as §4
[18] = system: Aspergillus fumigatus; assay: Anifungal activity against Aspergillus fumigatus AF293 assessed as growth inhibition at 5 uM after 48 hrs by Neubauer chamber analysis; assay type: functional; outline: as §4

## Cn1sc(=O)n(Cc2ccccc2)c1=O
[1]
  growth inhibition (GI): inactive
[2]
  growth inhibition (GI): Active
[3]
  inhibition at 10 µM: 50%
[4]
  growth inhibition (GI): Active
[5]
  growth inhibition (GI): Active
[6]
  growth inhibition (GI): Active

## COc1ccc(CNC(=O)Nc2nc(C)c(C(C)=O)s2)cc1
[7]
  growth inhibition (GI): inactive
[8]
  IC50: 600 nM
[1]
  growth inhibition (GI): inactive

## O=c1sn(-c2cccc3ccccc23)c(=O)n1Cc1ccccc1
[7]
  growth inhibition (GI): inactive
[1]
  growth inhibition (GI): inactive
[9]
  inhibition: Active
[10]
  growth inhibition (GI): inactive
[11]
  growth inhibition (GI): inactive
[12]
  growth inhibition (GI): inactive

## CCCCCCCCCCCC(=O)NNC(=O)c1c(O)c2ccccc2n(CC)c1=O
[7]
  growth inhibition (GI): inactive
[8]
  IC50: 2800 nM
[1]
  growth inhibition (GI): inactive

## O=C(CCl)c1scc(Br)c1Br
[13]
  growth inhibition (GI): Active
[1]
  growth inhibition (GI): inactive
[14]
  growth inhibition (GI): Active
[15]
  growth inhibition (GI): inactive
[16]
  growth inhibition (GI): inactive
[17]
  growth inhibition (GI): Active
[18]
  growth inhibition (GI): Active
